The values that follow come from ChEMBL document CHEMBL4393742, “Structure-activity analysis of peptidic Chlamydia HtrA inhibitors” (Bioorg Med Chem, 2019).

In assay [1] the target is T1, Neutrophil elastase (Homo sapiens, UniProt P08246).
T1 sequence (P08246 whole entry): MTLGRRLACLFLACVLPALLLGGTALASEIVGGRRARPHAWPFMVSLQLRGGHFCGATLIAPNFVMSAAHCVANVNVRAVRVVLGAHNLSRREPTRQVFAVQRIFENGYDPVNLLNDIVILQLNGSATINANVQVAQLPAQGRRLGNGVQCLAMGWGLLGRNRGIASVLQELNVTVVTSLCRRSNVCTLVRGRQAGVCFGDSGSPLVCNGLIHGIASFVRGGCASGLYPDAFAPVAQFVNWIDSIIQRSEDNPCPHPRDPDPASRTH
As to the kind of experiment: Inhibition of human neutrophil elastase using AAPV-pNA as substrate preincubated for 15 mins followed by substrate addition and measured every 15 secs for 5 mins. An outline of the steps:
(§1)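 Enzyme and inhibitor (in DMSO) were preincubated at 37 °C for 15 min in 0.10 M Tris-HCl, pH 8.1, with 0.02 M CaCl₂. The pNA substrate was added to start the reaction. A405 was monitored every 15 s over 5 min at 37 °C. Runs were in triplicate, and inhibition was expressed as percent enzyme activity remaining.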

Assay [2] has as its target Trypsin (Homo sapiens, UniProt P07477+P07478+P35030). As to the kind of experiment: Inhibition of human trypsin using Nalpha-benzoyl-DL-R-pNA as substrate preincubated for 15 mins followed by substrate addition and measured every 15 secs for 5 mins. In kind it is protein assay. An outline of the steps:
as §1

A short description of assay [3]: Inhibition of bovine pancreas chymotrypsin using AAPF-pNA as substrate preincubated for 15 mins followed by substrate addition and measured every 15 secs for 5 mins. On the set-up: species or system Bos taurus. The essentials:
as §1

In assay [4] the test system is Chlamydia trachomatis. Briefly: Antibacterial activity against Chlamydia trachomatis D/UW-3/Cx strain infected in mouse McCoy cells assessed as inclusion forming units at 100 uM treated 16 hrs post infection measured at 44 hrs post-infection by Evan's blue staining based-confocal microscopic analysis (reference value: 62 +/- 8.5 10^5U/mL). It is filed as functional.

A short description of assay [5]: Inhibition of recombinant chlamydia trachomatis serovar L2 434/Bu/ATCC VR-902B HtrA expressed in Escherichia coli BL21(DE3) using MeOCoum-ENLHLPLPIIF-NH-DNP as fluorescent mimotope preincubated for 20 mins followed by mimotope addition in presence of fluorophore 7-methoxycoumarin-4-acetic acid by plate reader based fluorescence assay. Details: species or system Chlamydia trachomatis 434/Bu.

A short description of assay [6]: Inhibition of chlamydia trachomatis HtrA using MCA-ENLHLPLPIIF-DNP as substrate by FRET or pNA assay. The essentials: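 Recombinant CtHtrA at 0.5 mg/mL stock, preincubated with inhibitor in DMSO in 50 mM Tris/20 mM MgCl2, pH 7.0, for 20 min at 37 °C. Reaction started with quenched fluorescent peptide (methoxycoumarin fluorophore, DNP quencher; 1 mg/mL stock in 50% isopropanol). Fluorescence read immediately at ex 340/em 405 nm over 50 cycles.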

The subject of assay [7] is Chlamydia trachomatis 434/Bu. Briefly: Potency index, ratio of JO146 IC50 to compound IC50 for inhibition of recombinant chlamydia trachomatis serovar L2 434/Bu/ATCC VR-902B HtrA expressed in Escherichia coli BL21(DE3) using MeOCoum-ENLHLPLPIIF-NH-DNP as fluorescent mimotope preincubated for 20 mins followed by mimotope addition in presence of fluorophore 7-methoxycoumarin-4-acetic acid by plate reader based fluorescence assay.

For assay [8], the system named is Chlamydia pecorum. As to the kind of experiment: Antibacterial activity against Chlamydia pecorum IPA ATCC VR629 infected in mouse McCoy cells assessed as inclusion forming units at 100 uM treated 16 hrs post infection measured at 44 hrs post-infection by Evan's blue staining based-confocal microscopic analysis (reference value: 342.55646 +/- 6.53872 10^5U/mL). It is filed as functional.

The structures appear in SMILES notation. Activity calls are given as the source filed them. The calls are words filed in the database; no cut-off is given here. Square brackets hold non-standard residues; d marks the D form. Peptide text beside a SMILES is read from it. * marks the point of attachment. ξ: configuration not given here. Boc = CC(C)(C)OC(=O)*; ξV = CC(C)C(N)C(=O)O

For orientation: IC50 means the point on the concentration scale where inhibition reaches its midpoint. As for `CC(C)C(NC(=O)[C@@H]1CCCN1C(=O)[C@@H](NC(=O)OC(C)(C)C)C(C)C)P(=O)(Oc1ccccc1)Oc1ccccc1` (stereo partly drawn), the IC50 was 0.83 µM in assay [1]; greater than 500 µM in assay [2]; greater than 500 µM in assay [3]; 13 to 351 µM in assay [5]; 12.5 µM in assay [6]. Also, the Activity in assay [4] stood at 0.00434 ×10⁵ U/mL.
`CC(C)C(NC(=O)[C@@H]1CCCN1C(=O)[C@H](C)NC(=O)OC(C)(C)C)P(=O)(Oc1ccccc1)Oc1ccccc1` (stereo partly drawn) yielded an IC50 in assay [6] of 47.2 µM.
With `CC(C)C(NC(=O)[C@@H]1CCCN1C(=O)[C@@H](NC(=O)OC(C)(C)C)C(C)C)C(=O)C(N)=O` (stereo partly drawn), the “Ratio IC50” value in assay [7] was “inactive”. Moreover, in assay [4], the Activity stood at 29.07 ×10⁵ U/mL. In addition, the IC50 in assay [5] was greater than 500 µM.
`CCN(C)C(=O)C(NC(=O)[C@@H]1CCCN1C(=O)[C@@H](NC(=O)OC(C)(C)C)C(C)C)C(C)C` (stereo partly drawn): the “Ratio IC50” value in assay [7] was “inactive”. In addition, in assay [4], the Activity is 34.5497 ×10⁵ U/mL. The half-inhibitory concentration (IC50) in assay [5] was greater than 500 µM.
For `CC(C)C(NC(=O)[C@@H]1CCCN1C(=O)[C@@H](NC(=O)OC(C)(C)C)C(C)C)C(=O)N(C)C1CC1` (stereo partly drawn), in that order: “inactive”, 8.3844 ×10⁵ U/mL and greater than 500 µM.
Turning to `C=CCN(C)C(=O)C(NC(=O)[C@@H]1CCCN1C(=O)[C@@H](NC(=O)OC(C)(C)C)C(C)C)C(C)C` (stereo partly drawn), in assay [7], the “Ratio IC50” value is “inactive”. Also, the Activity in assay [4] is recorded as 36.2553 ×10⁵ U/mL. The IC50 in assay [5] was greater than 500 µM.
Turning to `CCCC(NC(=O)[C@@H]1CCCN1C(=O)[C@@H](NC(=O)OC(C)(C)C)C(C)C)C(=O)c1nccs1` (stereo partly drawn), in assay [7], the “Ratio IC50” value is “inactive”. Also, the half-maximal inhibitory concentration (IC50) in assay [1] was greater than 150 µM; in assay [2], greater than 500 µM; in assay [3] it was greater than 500 µM; in assay [5], greater than 500 µM.
In the case of `CC(C)C(NC(=O)[C@@H]1CCCN1C(=O)[C@@H](NC(=O)OC(C)(C)C)C(C)C)C(=O)N(C)C` (stereo partly drawn) (Boc-Val-Pro-[ξV]-NMe2), the “Ratio IC50” value in assay [7] is “inactive”. The Activity in assay [4] amounted to 30.9343 ×10⁵ U/mL. In assay [5], the concentration for half-maximal inhibition (IC50) was greater than 500 µM.
As to `CCCC(NC(=O)[C@@H]1CCCN1C(=O)[C@@H](NC(=O)OC(C)(C)C)C(C)C)P(=O)(Oc1ccccc1)Oc1ccccc1` (mixture of isomers), in assay [7], the “Ratio IC50” value was “inactive”. For the same compound, the IC50 in assay [1] is 0.68 µM; in assay [2], greater than 500 µM; in assay [3] it was greater than 500 µM; in assay [5] it was greater than 500 µM. For the same compound, the Activity is on record as 1.49 ×10⁵ U/mL in assay [4] and 0.4583 ×10⁵ U/mL in assay [8].
Turning to `CCC(=O)C(=O)C(NC(=O)[C@@H]1CCCN1C(=O)[C@@H](NC(=O)OC(C)(C)C)C(C)C)C(C)C` (mixture of isomers), in assay [7], the “Ratio IC50” value is “inactive”. Moreover, the IC50 in assay [1] is 4.71 µM; in assay [2], greater than 500 µM; in assay [3] it was greater than 500 µM; in assay [5], greater than 500 µM. The Activity is 57 ×10⁵ U/mL in assay [4] and 351 ×10⁵ U/mL in assay [8].
As for `CC(C)C(CO)NC(=O)[C@@H]1CCCN1C(=O)[C@@H](NC(=O)OC(C)(C)C)C(C)C` (mixture of isomers), in assay [7], the “Ratio IC50” value was “inactive”. Further, the Activity in assay [4] was 34.6007 ×10⁵ U/mL. The IC50 in assay [5] was greater than 500 µM.
As for `CC(C)C(NC(=O)[C@@H]1CCCN1C(=O)[C@@H](NC(=O)OC(C)(C)C)C(C)C)C(=O)c1nccs1` (mixture of isomers), in assay [7], the “Ratio IC50” value is “inactive”. The Activity in assay [4] is on record as 33.1 ×10⁵ U/mL; in assay [8] it was 1.983 ×10⁵ U/mL. Further, in assay [5], the IC50 was greater than 500 µM.
As to `CCC(C)C(NC(=O)[C@@H]1CCCN1C(=O)[C@@H](NC(=O)OC(C)(C)C)C(C)(C)C)P(=O)(Oc1ccccc1)Oc1ccccc1` (mixture of isomers), in assay [7], the “Ratio IC50” value is “inactive”. Moreover, the IC50 in assay [1] is 2.35 µM; in assay [2], greater than 500 µM; in assay [3], 0.53 µM; in assay [5], greater than 500 µM. For the same compound, the Activity was determined as 0.1099 ×10⁵ U/mL in assay [4] and 0.2042 ×10⁵ U/mL in assay [8].
As for `CCC(C)C(NC(=O)[C@@H]1CCCN1C(=O)[C@@H](NC(=O)OC(C)(C)C)C(C)(C)C)C(=O)c1nc2ccccc2s1` (mixture of isomers), the “Ratio IC50” value in assay [7] was “inactive”. Besides, the IC50 is 4.83 µM in assay [1], greater than 500 µM in assay [2], greater than 500 µM in assay [3] and greater than 500 µM in assay [5]. Also, the Activity in assay [4] was found to be 2.829 ×10⁵ U/mL; in assay [8], 0.2193 ×10⁵ U/mL.
As for `CC(C)[C@H](NC(=O)OC(C)(C)C)C(=O)N1CCC[C@H]1C(=O)NC(C(C)(C)C)P(=O)(Oc1ccccc1)Oc1ccccc1` (mixture of isomers), the “Ratio IC50” value in assay [7] was “inactive”. Besides, the half-inhibitory concentration (IC50) in assay [1], in assay [2], in assay [3] and in assay [5] was greater than 500 µM each time. The Activity worked out at 0.217 ×10⁵ U/mL in assay [4] and 5.344 ×10⁵ U/mL in assay [8].
As to `CC(C)C(NC(=O)[C@@H]1CCCN1C(=O)[C@@H](NC(=O)OC(C)(C)C)C(C)C)C(=O)C(=O)C1CC1` (mixture of isomers), the “Ratio IC50” value in assay [7] was “inactive”. Further, the IC50 in assay [2], in assay [3] and in assay [5] was greater than 500 µM in each case. The Activity in assay [4] is given as 55.0347 ×10⁵ U/mL.
Regarding `CCC(C)C(NC(=O)[C@@H]1CCCN1C(=O)[C@@H](NC(=O)OC(C)(C)C)[C@@H](C)CC)P(=O)(Oc1ccccc1)Oc1ccccc1` (mixture of isomers), the IC50 in assay [1] was 0.84 µM; in assay [2], greater than 500 µM; in assay [3], 1.28 µM; in assay [5], 86 µM. Further, the Activity in assay [4] is recorded as 0.1134 ×10⁵ U/mL; in assay [8], 0.3958 ×10⁵ U/mL.
Regarding `CC[C@H](C)[C@H](NC(=O)OC(C)(C)C)C(=O)N1CCC[C@H]1C(=O)NC(C(C)C)P(=O)(Oc1ccccc1)Oc1ccccc1` (mixture of isomers), the Ratio IC50 in assay [7] was determined as 14.3. For the same compound, the IC50 is 0.4 µM in assay [1], greater than 500 µM in assay [2], greater than 500 µM in assay [3] and 25 µM in assay [5]. The Activity in assay [4] was 0.5089 ×10⁵ U/mL; in assay [8], 10.8851 ×10⁵ U/mL.
Turning to `CCC(C)C(NC(=O)[C@@H]1CCCN1C(=O)[C@@H](NC(=O)OC(C)(C)C)C(C)C)P(=O)(Oc1ccccc1)Oc1ccccc1` (mixture of isomers), the Ratio IC50 in assay [7] was found to be 20. Moreover, the half-inhibitory concentration (IC50) is 0.36 µM in assay [1], greater than 500 µM in assay [2], 38.5 µM in assay [3] and 18.4 µM in assay [5]. Moreover, the Activity amounted to 0.09231 ×10⁵ U/mL in assay [4] and 43.9246 ×10⁵ U/mL in assay [8].
With `CC(=O)C(=O)C(NC(=O)[C@@H]1CCCN1C(=O)[C@@H](NC(=O)OC(C)(C)C)C(C)C)C(C)C` (mixture of isomers), the “Ratio IC50” value in assay [7] is “inactive”. Further, the IC50 in assay [1] is 1.35 µM; in assay [2], greater than 500 µM; in assay [3], greater than 500 µM; in assay [5], greater than 500 µM. Moreover, in assay [4], the Activity was determined as 86 ×10⁵ U/mL.
As to `CCC[C@H](NC(=O)OC(C)(C)C)C(=O)N1CCC[C@H]1C(=O)NC(C(C)C)P(=O)(Oc1ccccc1)Oc1ccccc1` (mixture of isomers), the IC50 is 0.45 µM in assay [1], greater than 500 µM in assay [2], greater than 500 µM in assay [3] and 56 µM in assay [5]. Further, the Activity in assay [4] is 17.0963 ×10⁵ U/mL; in assay [8] it was 219.8 ×10⁵ U/mL.
As for `CC(C)C(NC(=O)[C@@H]1CCCN1C(=O)[C@@H](NC(=O)OC(C)(C)C)C(C)(C)C)P(=O)(Oc1ccccc1)Oc1ccccc1` (mixture of isomers), the Ratio IC50 in assay [7] came out at 33.3. Also, the IC50 is 0.68 µM in assay [1], greater than 500 µM in assay [2], greater than 500 µM in assay [3] and 9.3 µM in assay [5]. For the same compound, the Activity in assay [4] was determined as 0.01548 ×10⁵ U/mL; in assay [8] it was 0.03388 ×10⁵ U/mL.
